E coli WT exp – blocks growth of wild type E. coli BW25113; 0.15% of 98,000 active; OD600 absorbance; growth inhibition, % at 100 µM;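 active means growth inhibition above about 50% at one test dose, limit read from the data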;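 further: growth measured after 20 h incubation at 37 °C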
DAT uptake mod – modulates human dopamine transporter uptake under cocaine; LLC-PK1 hDAT cells, [14C]-dopamine uptake with cocaine IC80; actives deviate in either direction; B-score at 10 µM; 1.3% of 110,000 active; AID 449768;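 active means Z score or B-score, a plate-position-corrected score, falls beyond the plate's 99.7% confidence bounds, in either direction; inactive means both scores lie inside the 99.7% bounds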;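 further: scored against the spread of the other compound wells on the same plate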
Target sequence (Q01959 whole entry, looked up): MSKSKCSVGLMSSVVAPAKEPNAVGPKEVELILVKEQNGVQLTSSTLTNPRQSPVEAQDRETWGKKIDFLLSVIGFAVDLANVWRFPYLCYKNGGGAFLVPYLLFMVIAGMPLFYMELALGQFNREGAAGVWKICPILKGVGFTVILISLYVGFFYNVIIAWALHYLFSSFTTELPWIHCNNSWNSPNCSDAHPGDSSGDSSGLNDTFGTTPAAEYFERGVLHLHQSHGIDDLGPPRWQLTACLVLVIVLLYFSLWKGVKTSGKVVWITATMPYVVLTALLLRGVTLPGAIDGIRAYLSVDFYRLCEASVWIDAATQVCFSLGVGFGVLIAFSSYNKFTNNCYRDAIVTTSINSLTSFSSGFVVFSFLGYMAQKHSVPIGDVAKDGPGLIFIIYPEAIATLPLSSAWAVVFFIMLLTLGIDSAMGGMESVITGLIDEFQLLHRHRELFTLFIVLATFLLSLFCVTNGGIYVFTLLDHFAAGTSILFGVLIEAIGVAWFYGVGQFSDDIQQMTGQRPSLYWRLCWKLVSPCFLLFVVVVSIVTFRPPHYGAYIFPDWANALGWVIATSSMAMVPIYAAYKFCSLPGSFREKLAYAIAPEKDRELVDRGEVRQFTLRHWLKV
D1 allo mod – D1 dopamine receptor (human) allosteric modulation. P21728. HEK293 D1, CRE-luciferase, dopamine EC30 potentiation; actives deviate in either direction. B-score at 10 µM. 5.9% of 58,000 active. AID 641;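 active means luminescence count or its row- and column-corrected plate score outside the 99.7% band of the plate's sample wells, on either side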
PostGolgi ctrl – yeast control strain growth, post-Golgi counter-screen; efflux-deficient yeast background strain, growth absorbance A615, 16 h; 5% of 98,000 active; inhibition, % at 10 µM
Ecoli tolC – blocks growth of E. coli BW25113 tolC mutant. AID 573. growth inhibition, % at 10 µM (by protocol). OD615. 2.2% of 65,000 active;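 active means growth inhibition at or above a cutoff equal to the mean over every tested compound plus 3 SD, cut at about 60% in these data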;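 further: growth measured after 20 h incubation at 37 °C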
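System: E. coli ΔtolC::kan strain BW25113; Buffer or medium: LB broth supplemented with 50 µg/mL kanamycin; Compound: 10 µM final, single dose; Incubation: bacterial growth with compound for 20 h at 37 °C; Signal: A615 absorbance measurement; Evaluation: growth inhibition in percent.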
PostGolgi yeast – growth inhibition of a yeast mutant, post-Golgi transport screen | post-Golgi transport phenotypic cell assay | inhibition, % at 10 µM | 0.9% of 98,000 active | AID 739;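 further: yeast cells grown in 1536-well plates; yeast grown about 18 h at 30C before absorbance read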
* = called active by the depositor; . = no result given. An excerpt weighted towards active compounds, which were near 9.3% of everything screened. Unless noted, no stated cut-off is given here; in the data, active means inhibition above about 30%; inactive means the rest.

SMILES	E coli WT exp	DAT uptake mod	D1 allo mod	PostGolgi ctrl	Ecoli tolC	PostGolgi yeast
COc1ccc(CC(C(=O)Nc2cccc(F)c2)c2nn[nH]n2)c(OC)c1 (stereo not drawn)	6.0	-0.0625	.	15.8	-20.4	-1.8
CC(C)=CCc1cc([C@@H]2CC(=O)c3ccc(O)c(CC=C(C)C)c3O2)ccc1O	.	-0.061	.	.	.	.
Cc1ccc(NC(=O)c2cccs2)cc1NC(=O)c1ccco1	3.0	0.305	1.23	31.7*	18.6	-13.3
O=C(CSc1nc2cc3ccccc3cc2[nH]1)Nc1ccc(F)cc1	-9.0	0.415	.	54.7*	.	2.0
C/C(=N\Nc1ccc([N+](=O)[O-])cc1)c1cccc(N)c1	13.0	0.787	.	5.4	.	31.4*
O=C1CC(c2cc(Br)ccc2F)c2cc3c(cc2N1)CCC3 (stereo not drawn)	-7.0	0.373	.	34.6*	.	1.9
CC1CCN(C(=O)Cn2cc3c(n2)CCCC3)CC1	2.0	-0.43	0.126	10.1	-17.5	5.8
CCOCCCNC(=O)COc1ccc(OC)cc1	9.0	.	.	-6.1	.	-9.7
COc1ccc2c(=O)c(-c3nc(C)cs3)coc2c1	-1.0	0.0267	-5.93*	4.0	6.7	-7.9
CC(NS(=O)(=O)c1ccccc1)C(c1cccs1)N1CCN(c2ccccc2)CC1 (stereo not drawn)	-8.0	4.82*	-0.107	39.2*	26.6	-4.9
Cc1ccc(C(=O)Nc2ccc(S(=O)(=O)N3CCc4ccccc43)cc2)o1	-10.0	0.821	-0.0136	24.0	54.9	6.7
Cc1cc(NS(=O)(=O)c2ccc(NC(=O)c3cc(-c4cccnc4)nc4ccc(Cl)cc34)cc2)no1	-3.0	0.655	.	34.9*	.	-6.1
O=C(NNC(=S)NC(=O)c1cccnc1)c1ccccc1	53.0*	0.0108	.	-7.0	.	-9.1
O=C1c2[nH]nc(-c3ccccc3O)c2C(c2ccc(F)cc2)N1Cc1ccco1 (stereo not drawn)	0.0	-0.505	.	14.7	100.0*	-2.5
O=C(Cc1cccs1)N1CCN(c2nc(-c3ccc(Cl)cc3)cs2)CC1	-20.0	1.57	0.112	50.6*	58.2	0.8
COc1cccc(-n2nnnc2S(C)(=O)=O)c1	33.0	-0.0267	.	30.3*	.	17.4
Cc1nc2cc(-c3cccc(F)c3)nn2c(C)c1CCC(=O)NC(C)CCc1ccco1 (stereo not drawn)	-3.0	1.37	-1.47	29.9	27.1	40.7*
CCNC(=O)COc1ccc(S(=O)(=O)Nc2ccccc2)cc1	-1.0	-0.00107	.	3.5	.	5.4
CCCCC1=CC2=CC(=O)C(C)(OC(=O)c3cnc4ccccc4n3)C(=O)C2=CO1 (stereo not drawn)	.	0.151	.	.	.	.
O=C(CSc1nccc2ccccc12)N1CCN(c2ccccn2)CC1	-4.0	.	-1.15	16.7	16.9	8.0
O=C1c2[nH]nc(-c3ccccc3O)c2C(c2cccc(Cl)c2)N1CC1CCCO1 (stereo not drawn)	6.0	.	.	3.1	88.0*	-6.1
Clc1ccc(Cl)c(OCc2cc(-c3ccccc3Cl)on2)c1	-2.0	-0.35	.	4.1	.	-2.2
COc1ccc(NC(=O)/C(Cl)=C(/Cl)S(=O)(=O)Cc2ccccc2)cn1	12.0	-0.271	.	78.4*	.	16.6
O=C(Cn1ncc2c3ccccc3n(Cc3ccccc3)c2c1=O)N1CCN(c2ncccn2)CC1	-14.0	1.76*	.	21.9	.	-0.8
O=C(Nc1nc(=S)ss1)c1c(F)cccc1F	-2.0	0.624	.	4.3	.	22.4
SMILES	E coli WT exp	DAT uptake mod	D1 allo mod	PostGolgi ctrl	Ecoli tolC	PostGolgi yeast
O=C(COc1cccc(Oc2ccccc2)c1)Nc1ccc(SC(F)F)cc1	-6.0	-0.0639	.	10.5	.	13.4
CC(C)Cc1cc(C(=O)Nc2sc3c(c2C#N)CCCC3)no1	-2.0	-0.109	0.0346	9.0	79.2*	-1.3
CCCCn1c(CN2CCN(c3cccc(Cl)c3)CC2)nc2c1c(=O)n(C)c(=O)n2C	8.0	-1.05	-2.88*	19.2	30.7	-3.6
O=C(Nc1nnc(-c2cccs2)o1)c1cccc(F)c1	.	0.588	0.885	.	100.0*	.
Cc1cc2ncn(/N=C/c3cc(Br)ccc3O)c2cc1C	-1.0	-1.81	-0.0104	34.5*	-1.7	10.6
Cc1ccc(-n2nnnc2C(Cl)(Cl)c2nnnn2-c2ccc(C)cc2)cc1	-2.0	0.38	.	100.3*	.	108.5*
COc1ccccc1Oc1nnnn1-c1ccc(C(N)=O)cc1	0.0	-1.93	.	3.1	.	-1.3
COc1ccccc1N1CCN(CC(=O)NCC2CCCO2)CC1 (stereo not drawn)	.	-0.323	.	.	.	.
Cc1c(Cc2ccccc2)sc(N)c1C(N)=O	7.0	1.36	0.573	38.3*	11.8	0.3
Cc1ccc(C(=O)Nc2ccc(S(=O)(=O)N3CCc4ccccc4C3)cc2)o1	-5.0	-0.0155	-0.0198	47.9*	51.2	1.4
O=C(c1ccccc1F)N1CCN=C1SCc1cccnc1	-2.0	0.219	0.44	12.4	-12.2	-12.9
CCC(C)n1c(SC(C)C#N)nc2ccccc2c1=O (stereo not drawn)	7.0	-1.24	-4.79*	5.6	27.9	20.1
C[C@@H]1CCC[C@]2(O[C@@H](CCO)C[C@@H](O)[C@@H]2O)O1	.	-0.897	.	.	.	.
CCOCCn1c(SCc2ccccc2)nc2c1c(=O)[nH]c(=O)n2C	.	-0.116	0.263	.	7.2	.
CC(C)C(c1nnnn1C1CCCC1)N1CCCCC1 (stereo not drawn)	-9.0	-0.707	.	5.6	.	2.2
CN(C)c1nc(SCc2ccccc2)nc(N2CCOCC2)n1	10.0	1.04	.	7.2	.	-21.5
c1ccc2c(c1)ncn2-c1ccc(-c2ccnc(-c3ccncc3)n2)cc1	-3.0	0.213	.	72.0*	.	98.4*
O=C(c1cn(-c2ccccc2)nc1-c1cccs1)N1CCN(c2ccc(F)cc2)CC1	-9.0	0.108	.	48.1*	.	-5.9
Cc1cc(C)c(S(=O)(=O)Nc2ccc(OCC(=O)O)cc2)c(C)c1	3.0	-0.214	.	40.6*	7.2	5.7
COc1ccc(CCn2nnnc2C(C(C)C)N2CCN(c3ncccn3)CC2)cc1OC (stereo not drawn)	1.0	.	.	35.5*	-1.2	-1.2
C#CCNc1nc(C)nc2c1nnn2Cc1ccccc1F	-1.0	-0.0611	3.56	18.7	-1.0	3.1
COc1ccc(N(C(=O)c2ccccc2OC(C)=O)C(C)C2CC2)cc1 (stereo not drawn)	5.0	0.274	.	6.2	.	-1.9
CCOc1ccc(NS(=O)(=O)c2ccc(OCC(=O)N3CCCC3)cc2)cc1	-4.0	-0.37	-1.08	5.8	-4.0	-3.0
COc1cccc(/C=N/NC(=O)c2ccccc2N(Cc2ccccc2)S(=O)(=O)c2ccccc2)c1OC	-18.0	.	.	19.2	.	1.0
CCC(C)c1nc2ccsc2c(N2CCOC2=O)c1-c1ccccc1 (stereo not drawn)	.	-0.687	.	.	.	.
COc1ccc(-n2nnnc2SCc2nc3ccccc3s2)cc1	-15.0	4.1*	.	15.6	.	-4.9

Assay outcomes as filed in PubChem.
